ChEMBL document CHEMBL4402513, “Bio-Inspired Dual-Selective BCL-2/c-MYC G-Quadruplex Binders: Design, Synthesis, and Anticancer Activity of Drug-like Imidazo[2,1-i]purine Derivatives” (J Med Chem, 2020)
Calls of active or inactive are those of the source. The calls are words filed in the database; no cut-off is given here.

Assays:
[1] = test system: Quadruplex DNA; assay: Binding affinity to synthetic BCL2 G4 quadruplex DNA assessed as change in chiral structure at 10 molar equiv to DNA measured after 10 mins by circular dichroism spectroscopic analysis; assay type: nucleic-acid assay
Procedure, shortened: (§1)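 CD spectra of annealed DNA in 20 mM KCl, 5 mM KH2PO4 (pH 7.0). G4 DNAs were at 10 µM and duplex at 15 µM. Ligand (10 mM DMSO stock) was added at 10 molar equivalents. Spectra were recorded 10 min after addition at 20 °C over 230–360 nm, averaged over three scans and baseline corrected.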

[2] = test system: Quadruplex DNA; assay: Binding affinity to synthetic c-MYC G4 quadruplex DNA assessed as change in chiral structure at 10 molar equiv to DNA measured after 10 mins by circular dichroism spectroscopic analysis; assay type: nucleic-acid assay; procedure, shortened: as §1
[3] = test system: Quadruplex DNA; assay: Binding affinity to synthetic c-KIT1 G4 quadruplex DNA assessed as change in chiral structure at 10 molar equiv to DNA measured after 10 mins by circular dichroism spectroscopic analysis; assay type: nucleic-acid assay; procedure, shortened: as §1
[4] = test system: Quadruplex DNA; assay: Binding affinity to human telomeric 23 G4 quadruplex DNA assessed as change in chiral structure at 10 molar equiv to DNA measured after 10 mins by circular dichroism spectroscopic analysis; assay type: nucleic-acid assay; procedure, shortened: as §1
[5] = Binding affinity to synthetic 20-mer hairpin duplex DNA assessed as change in chiral structure at 10 molar equiv to DNA measured after 10 mins by circular dichroism spectroscopic analysis; procedure, shortened: as §1
[6] = test system: Quadruplex DNA; assay: Binding affinity to synthetic BCL2 G4 quadruplex DNA assessed as change in melting temperature at 10 molar equiv to DNA measured after 10 mins by circular dichroism melting analysis; assay type: nucleic-acid assay
Procedure, shortened: (§2)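 CD melting of folded DNA (G4 10 µM, duplex 15 µM) in 20 mM KCl, 5 mM KH2PO4 (pH 7.0), without and with 10 molar equivalents of ligand. Tm was taken from curve fitting, and ΔTm = Tm(DNA+ligand) − Tm(DNA). Runs were done in triplicate and averaged.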

[7] = test system: Quadruplex DNA; assay: Binding affinity to synthetic c-MYC G4 quadruplex DNA assessed as change in melting temperature at 10 molar equiv to DNA measured after 10 mins by circular dichroism melting analysis; assay type: nucleic-acid assay; procedure, shortened: as §2
[8] = test system: Quadruplex DNA; assay: Binding affinity to synthetic c-KIT1 G4 quadruplex DNA assessed as change in melting temperature at 10 molar equiv to DNA measured after 10 mins by circular dichroism melting analysis; assay type: nucleic-acid assay; procedure, shortened: as §2
[9] = test system: Quadruplex DNA; assay: Binding affinity to human telomeric 23 G4 quadruplex DNA assessed as change in melting temperature at 10 molar equiv to DNA measured after 10 mins by circular dichroism melting analysis; assay type: nucleic-acid assay; procedure, shortened: as §2
[10] = Binding affinity to synthetic 20-mer hairpin duplex DNA assessed as change in melting temperature at 10 molar equiv to DNA measured after 10 mins by circular dichroism melting analysis; procedure, shortened: as §2
[11] = test system: Jurkat; assay: Cytotoxicity against human Jurkat cells assessed as reduction in cell viability measured after 48 hrs by combined MTT and trypan blue staining based cell counting assay; assay type: functional
Procedure, shortened: (§3)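 Cells were seeded at 10^4/well (HDF 10^3), grown 24 h, then treated 48 h at 5–100 µM in 0.5% v/v DMSO. Read-outs were MTT (1 h, 37 °C, absorbance 550 nm; Jurkat handled by centrifugation) combined with trypan blue live/dead counting into a survival index versus untreated cells. IC50 came from nonlinear regression, n = 6 per experiment ×3 (n = 18), mean ± SEM.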

[12] = test system: Jurkat; assay: Cytotoxicity against human Jurkat cells assessed as cell viability at 50 uM measured after 48 hrs by combined MTT and trypan blue staining based cell counting assay relative to control; assay type: functional; details: read-out: Activity; procedure, shortened: as §3
[13] = test system: MCF7; assay: Cytotoxicity against human MCF7 cells assessed as reduction in cell viability measured after 48 hrs by combined MTT assay; assay type: functional, cell-based; details: MCF7, 48 h; procedure, shortened: as §3
[14] = test system: HCT-116; assay: Cytotoxicity against human HCT116 cells assessed as reduction in cell viability measured after 48 hrs by combined MTT assay; assay type: functional, cell-based; details: HCT-116, 48 h; procedure, shortened: as §3
[15] = test system: A-375; assay: Cytotoxicity against human A375 cells assessed as reduction in cell viability measured after 48 hrs by combined MTT assay; assay type: functional, cell-based; details: A-375, 48 h; procedure, shortened: as §3
[16] = test system: HaCaT; assay: Cytotoxicity against human HaCaT cells assessed as reduction in cell viability measured after 48 hrs by combined MTT assay; assay type: cell-based; procedure, shortened: as §3
[17] = test system: NHDF; assay: Cytotoxicity against HDF cells assessed as reduction in cell viability measured after 48 hrs by combined MTT assay; assay type: cell-based; details: Homo sapiens; procedure, shortened: as §3
[18] = test system: Jurkat; assay: Induction of apoptosis in human Jurkat cells assessed as viable cells at 25 uM measured after 48 hrs by Annexin V-FITC/propidium iodide staining based flow cytometry (reference value: 97%); assay type: functional; details: read-out: Activity
[19] = test system: Jurkat; assay: Induction of apoptosis in human Jurkat cells assessed as early apoptotic cells at 25 uM measured after 48 hrs by Annexin V-FITC/propidium iodide staining based flow cytometry (reference value: 0.3%); assay type: functional
[20] = test system: Jurkat; assay: Induction of apoptosis in human Jurkat cells assessed as late apoptotic cells at 25 uM measured after 48 hrs by Annexin V-FITC/propidium iodide staining based flow cytometry (reference value: 1.4%); assay type: functional
[21] = test system: Jurkat; assay: Down regulation of c-MYC mRNA expression in human Jurkat cells at 25 uM measured after 24 hrs by RT-qPCR analysis relative to control; assay type: functional
Procedure, shortened: (§4)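 Jurkat cells were treated 24 h at 25 µM, and total RNA was extracted with TRI Reagent. 0.5 µg RNA was reverse transcribed with MMLV RT and random primers (22 °C 10 min, 42 °C 60 min). SYBR qPCR ran 40 cycles (95/59/72 °C) in duplicate with GAPDH as reference. Relative expression was calculated by the […] method from at least three independent experiments.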

[22] = test system: Jurkat; assay: Down regulation of BCL2 mRNA expression in human Jurkat cells at 25 uM measured after 24 hrs by RT-qPCR analysis relative to control; assay type: functional; procedure, shortened: as §4
[23] = test system: Jurkat; assay: Down regulation of c-MYC expression in human Jurkat cells at 25 uM measured after 24 hrs by Western blot analysis relative to control; assay type: functional
Procedure, shortened: (§5)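 Jurkat cells treated 24 h at 25 µM were lysed in 50 mM Hepes pH 7.4, 50 mM NaCl, 1% Triton with protease inhibitors. Protein was quantified by Bradford and run on 10% SDS-PAGE to nitrocellulose. Blots were probed with anti-Bcl-2, anti-c-Myc and anti-β-actin and detected by ECL. Densitometry was normalised to β-actin and expressed as % of control; three independent experiments.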

[24] = test system: Jurkat; assay: Down regulation of BCL2 expression in human Jurkat cells at 25 uM measured after 24 hrs by Western blot analysis relative to control; assay type: functional; procedure, shortened: as §5
[25] = molecular target: Quadruplex DNA; assay: Binding affinity to synthetic Cy5-fluorescently labeled c-MYC G4 quadruplex DNA by microscale thermophoresis method; assay type: nucleic-acid assay
Procedure, shortened: (§6)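 MST with Cy5-labelled oligonucleotides annealed at 1 µM in 5 mM KH2PO4/20 mM KCl (pH 7.0), then diluted in the same buffer with 0.1% Tween. DNA was held at 40 nM. Ligand was serially diluted 1:2 from a 4 mM DMSO stock and mixed 1:1 with DNA, giving 5% final DMSO. Kd was derived from thermophoresis binding curves.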

[26] = molecular target: Quadruplex DNA; assay: Binding affinity to synthetic Cy5-fluorescently labeled BCL2 G4 quadruplex DNA by microscale thermophoresis method; assay type: nucleic-acid assay; procedure, shortened: as §6
[27] = molecular target: Quadruplex DNA; assay: Binding affinity to synthetic Cy5-fluorescently labeled c-KIT1 G4 quadruplex DNA by microscale thermophoresis method; assay type: nucleic-acid assay; procedure, shortened: as §6
[28] = Binding affinity to synthetic Cy5-fluorescently labeled 20-mer hairpin duplex DNA by microscale thermophoresis method; procedure, shortened: as §6
[29] = test system: Quadruplex DNA; assay: Binding affinity to human Cy5-fluorescently labeled telomeric 23 G4 quadruplex DNA by microscale thermophoresis method; assay type: nucleic-acid assay; procedure, shortened: as §6
[30] = test system: Quadruplex DNA; assay: Binding affinity to synthetic c-MYC G4 quadruplex DNA up to 5:1 compound/DNA ratio by 1H-NMR analysis; assay type: nucleic-acid assay
Procedure, shortened: (§7)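 1H NMR titration of G4 DNA at 0.2 mM in H2O/D2O 9:1 containing 5 mM KH2PO4, 20 mM KCl, 0.2 mM EDTA (pH 7.0), with DPFGSE water suppression. Ligand aliquots from 20 mM deutero-DMSO stock were added in the tube up to 5:1 ligand/G4. Imino and aromatic proton shifts were monitored.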

[31] = test system: Quadruplex DNA; assay: Binding affinity to synthetic BCL2 G4 quadruplex DNA up to 5:1 compound/DNA ratio by 1H-NMR analysis; assay type: nucleic-acid assay; procedure, shortened: as §7

## CN(C)c1ccc(-c2nc3c4ncn(CCN5CCOCC5)c4ncn3c2NC(C)(C)C)cc1
[1]
  Activity: inactive
[2]
  Activity: inactive
[3]
  Activity: inactive
[4]
  Activity: inactive
[5]
  Activity: inactive
[6]
  ΔTm: 9.2 °C
[7]
  ΔTm: 7.2 °C
[8]
  ΔTm: 5.2 °C
[9]
  ΔTm: 2.4 °C
[10]
  ΔTm: 1.9 °C

## CN(C)c1ccc(-c2nc3c4ncn(CCCNC(=N)N)c4ncn3c2NC(C)(C)C)cc1
[6]
  ΔTm: 2.8 °C
[7]
  ΔTm: 2.5 °C
[8]
  ΔTm: 2.1 °C
[9]
  ΔTm: 0.6 °C
[10]
  ΔTm: 0.2 °C

## CN(C)CCCn1cnc2c1ncn1c(NC(C)(C)C)c(-c3ccc(Cl)cc3)nc21
[6]
  ΔTm: 6.7 °C
[7]
  ΔTm: 12.8 °C
[8]
  ΔTm: 2.8 °C
[9]
  ΔTm: 2.4 °C
[10]
  ΔTm: -0.5 °C
[11]
  Activity: Dose-dependent effect
  IC50: 17 µM
[12]
  viability at 50 µM: 25%
[13]
  IC50: > 100 µM
[14]
  IC50: > 100 µM
[15]
  IC50: > 100 µM
[16]
  IC50: > 100 µM
[17]
  IC50: 80 µM
[18]
  viability at 25 µM: 0.5%
[19]
  Activity: 0.5%
[20]
  Activity: 99%
[21]
  Activity: 66%
[22]
  Activity: 67%
[23]
  Activity: 50%
[24]
  Activity: 40%
[25]
  Kd: 26 µM
[26]
  Kd: 60 µM
[27]
  Kd: 51 µM
[28]
  Activity: inactive
[29]
  Activity: inactive
[30]
  Activity: Active
[31]
  Activity: Active

## CN(C)CCCn1cnc2c1ncn1c(NC(C)(C)C)c(-c3ccccc3F)nc21
[6]
  ΔTm: 8.2 °C
[7]
  ΔTm: 11.5 °C
[8]
  ΔTm: 2.6 °C
[9]
  ΔTm: 1.2 °C
[10]
  ΔTm: 0.2 °C
[12]
  viability at 50 µM: 60%
[18]
  viability at 25 µM: 16%
[19]
  Activity: 13%
[20]
  Activity: 68%
[21]
  Activity: 56%
[22]
  Activity: 43%
[23]
  Activity: Active
[24]
  Activity: Active

## CC(C)(C)Nc1c(-c2ccccc2F)nc2c3ncn(CCN4CCOCC4)c3ncn12
[6]
  ΔTm: 2.6 °C
[7]
  ΔTm: 1.9 °C
[8]
  ΔTm: 1 °C
[9]
  ΔTm: 0.7 °C
[10]
  ΔTm: 0.5 °C

## CN(C)c1ccc(-c2nc3ccn(CCN4CCOCC4)c(=O)n3c2NC(C)(C)C)cc1
[1]
  Activity: inactive
[2]
  Activity: inactive
[3]
  Activity: inactive
[4]
  Activity: inactive
[5]
  Activity: inactive
[6]
  deltaTm: inactive
[7]
  deltaTm: inactive
[8]
  deltaTm: inactive
[9]
  deltaTm: inactive
[10]
  deltaTm: inactive

## CC(C)(C)Nc1c(-c2ccc(Cl)cc2)nc2c3ncn(CCN4CCOCC4)c3ncn12
[6]
  ΔTm: 2.1 °C
[7]
  ΔTm: 1.6 °C
[8]
  ΔTm: 1.1 °C
[9]
  ΔTm: 0.3 °C
[10]
  ΔTm: -0.5 °C

## CN(C)CCCOc1ccccc1-c1nc2c3ncn(CCCN(C)C)c3ncn2c1NC(C)(C)C
[6]
  ΔTm: 7.8 °C
[7]
  ΔTm: > 25 °C
[8]
  ΔTm: 4.5 °C
[9]
  ΔTm: 5.7 °C
[10]
  ΔTm: 3.5 °C

## CC(C)(C)Nc1c(-c2ccccc2OCCN2CCCC2)nc2c3ncn(CCN4CCCC4)c3ncn12
[6]
  ΔTm: 7.1 °C
[7]
  ΔTm: 8.4 °C
[8]
  ΔTm: 4.5 °C
[9]
  ΔTm: 4.9 °C
[10]
  ΔTm: 2.2 °C

## CN(C)c1ccc(-c2nc3c4ncn(CCN5CCCC5)c4ncn3c2NC(C)(C)C)cc1
[6]
  ΔTm: 13.4 °C
[7]
  ΔTm: 19.5 °C
[8]
  ΔTm: 7.3 °C
[9]
  ΔTm: 4.8 °C
[10]
  ΔTm: 7.5 °C
